# Legend:
# Klebsiella pneumoniae [1] = assay: Synergistic antibacterial activity against Klebsiella pneumoniae 1398/2291 producing KPC-3 assessed as meropenem MIC at 4 ug/ml by broth microdilution method; assay type: functional; conditions: dose 4 µg/ml
# Outline: (§1)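 Broth microdilution per CLSI guidelines, using custom frozen panels. […] Each partner drug was also tested alone. MICs were run in triplicate and the modal value is reported.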
# Klebsiella pneumoniae [2] = assay: Synergistic antibacterial activity against Klebsiella pneumoniae 776/1742 producing KPC-2 assessed as cefepime MIC at 4 ug/ml by broth microdilution method; assay type: functional; conditions: dose 4 µg/ml
# Pseudomonas aeruginosa [3] = assay: Synergistic antibacterial activity against Pseudomonas aeruginosa 776 assessed as meropenem MIC at 4 ug/ml by broth microdilution method; assay type: functional; conditions: dose 4 µg/ml
# Klebsiella pneumoniae [4] = assay: Synergistic antibacterial activity against Klebsiella pneumoniae 1108/1989 producing KPC-3 assessed as cefepime MIC at 4 ug/ml by broth microdilution method; assay type: functional; conditions: dose 4 µg/ml; outline: as §1
# Acinetobacter baumannii [5] = assay: Synergistic antibacterial activity against ADC deleted Acinetobacter baumannii transfected with pWH1266 producing OXA-24/40 assessed as meropenem MIC at 4 ug/ml by broth microdilution method; assay type: functional; conditions: dose 4 µg/ml
# Pseudomonas aeruginosa [6] = assay: Synergistic antibacterial activity against Pseudomonas aeruginosa 776 assessed as cefepime MIC at 4 ug/ml by broth microdilution method; assay type: functional; conditions: dose 4 µg/ml
# Klebsiella pneumoniae [7] = assay: Synergistic antibacterial activity against Klebsiella pneumoniae 440/1360 producing KPC-2 assessed as meropenem MIC at 4 ug/ml by broth microdilution method; assay type: functional; conditions: dose 4 µg/ml; outline: as §1
# Acinetobacter baumannii [8] = assay: Synergistic antibacterial activity against Acinetobacter baumannii PR381 producing OXA-24/40 assessed as meropenem MIC at 4 ug/ml by broth microdilution method; assay type: functional; conditions: dose 4 µg/ml
# Klebsiella pneumoniae [9] = assay: Synergistic antibacterial activity against Klebsiella pneumoniae NY BS producing OXA-232 assessed as cefepime MIC at 4 ug/ml by broth microdilution method; assay type: functional; conditions: dose 4 µg/ml
# Acinetobacter baumannii [10] = assay: Synergistic antibacterial activity against Acinetobacter baumannii PR420 producing OXA-23/24/40 assessed as meropenem MIC at 4 ug/ml by broth microdilution method; assay type: functional; conditions: dose 4 µg/ml
# Klebsiella pneumoniae [11] = assay: Synergistic antibacterial activity against Klebsiella pneumoniae jefferson 1773 producing OXA-181 assessed as cefepime MIC at 4 ug/ml by broth microdilution method; assay type: functional; conditions: dose 4 µg/ml
# Klebsiella pneumoniae [12] = assay: Synergistic antibacterial activity against Klebsiella pneumoniae 977/1916 producing KPC-3 assessed as cefepime MIC at 8 ug/ml by broth microdilution method; assay type: functional; conditions: dose 8 µg/ml
# [13] = Binding affinity to bacteria ADC-7 assessed as dissociation constant
# Pseudomonas aeruginosa [14] = assay: Synergistic antibacterial activity against Pseudomonas aeruginosa 795 assessed as meropenem MIC at 4 ug/ml by broth microdilution method; assay type: functional; conditions: dose 4 µg/ml
# Acinetobacter baumannii [15] = assay: Synergistic antibacterial activity against Acinetobacter baumannii PR408 producing OXA-24/40 assessed as meropenem MIC at 4 ug/ml by broth microdilution method; assay type: functional; conditions: dose 4 µg/ml
# Klebsiella pneumoniae [16] = assay: Synergistic antibacterial activity against Klebsiella pneumoniae 660/1568 producing KPC-3 assessed as cefepime MIC at 8 ug/ml by broth microdilution method; assay type: functional; conditions: dose 8 µg/ml; outline: as §1
# Klebsiella pneumoniae [17] = assay: Synergistic antibacterial activity against Klebsiella pneumoniae 729/1679 producing KPC-3 assessed as cefepime MIC at 4 ug/ml by broth microdilution method; assay type: functional; conditions: dose 4 µg/ml; outline: as §1
# Escherichia coli [18] = assay: Synergistic antibacterial activity against Escherichia coli DH10B assessed as meropenem MIC at 4 ug/ml by broth microdilution method; assay type: functional; conditions: dose 4 µg/ml
# Bacteria = assay: Inhibition of bacteria ADC-7 assessed as half life using nitrocefin as substrate
# Klebsiella pneumoniae [19] = assay: Synergistic antibacterial activity against Klebsiella pneumoniae 761/1723 producing KPC-3 assessed as meropenem MIC at 4 ug/ml by broth microdilution method; assay type: functional; conditions: dose 4 µg/ml
# Klebsiella pneumoniae [20] = assay: Synergistic antibacterial activity against Klebsiella pneumoniae 776/1742 producing KPC-2 assessed as meropenem MIC at 8 ug/ml by broth microdilution method; assay type: functional; conditions: dose 8 µg/ml
# Acinetobacter baumannii [21] = assay: Synergistic antibacterial activity against ADC deleted Acinetobacter baumannii assessed as meropenem MIC at 4 ug/ml by broth microdilution method; assay type: functional; conditions: dose 4 µg/ml
# Klebsiella pneumoniae [22] = assay: Synergistic antibacterial activity against Klebsiella pneumoniae 935/1884 producing KPC-3 assessed as cefepime MIC at 8 ug/ml by broth microdilution method; assay type: functional; conditions: dose 8 µg/ml
# Acinetobacter baumannii [23] = assay: Synergistic antibacterial activity against ADC deleted Acinetobacter baumannii transfected with pWH1266 OXA-23 assessed as cefepime MIC at 8 ug/ml by broth microdilution method; assay type: functional; conditions: dose 8 µg/ml
# Pseudomonas aeruginosa [24] = assay: Synergistic antibacterial activity against Pseudomonas aeruginosa 839 assessed as meropenem MIC at 4 ug/ml by broth microdilution method; assay type: functional; conditions: dose 4 µg/ml
# Klebsiella pneumoniae [25] = assay: Synergistic antibacterial activity against Klebsiella pneumoniae 1108/1989 producing KPC-3 assessed as meropenem MIC at 8 ug/ml by broth microdilution method; assay type: functional; conditions: dose 8 µg/ml; outline: as §1
# Klebsiella pneumoniae [26] = assay: Synergistic antibacterial activity against Klebsiella pneumoniae CAV 1543 producing OXA-48 assessed as meropenem MIC at 8 ug/ml by broth microdilution method; assay type: functional; conditions: dose 8 µg/ml
# [27] = Inhibition of bacteria ADC-7 assessed as apparent inhibition constant using nitrocefin as substrate
# Escherichia coli [28] = assay: Synergistic antibacterial activity against Escherichia coli DH10B transfected with pBC SK (-) KPC-2 assessed as meropenem MIC at 8 ug/ml by broth microdilution method; assay type: functional; conditions: dose 8 µg/ml
# Pseudomonas aeruginosa [29] = assay: Synergistic antibacterial activity against Pseudomonas aeruginosa 776 assessed as meropenem MIC at 8 ug/ml by broth microdilution method; assay type: functional; conditions: dose 8 µg/ml
# Pseudomonas aeruginosa [30] = assay: Synergistic antibacterial activity against Pseudomonas aeruginosa CL232 assessed as meropenem MIC at 4 ug/ml by broth microdilution method; assay type: functional; conditions: dose 4 µg/ml
# Acinetobacter baumannii [31] = assay: Synergistic antibacterial activity against Acinetobacter baumannii PR448 producing OXA-23 assessed as meropenem MIC at 4 ug/ml by broth microdilution method; assay type: functional; conditions: dose 4 µg/ml
# Klebsiella pneumoniae [32] = assay: Synergistic antibacterial activity against Klebsiella pneumoniae 1315/2198 producing KPC-3 assessed as cefepime MIC at 8 ug/ml by broth microdilution method; assay type: functional; conditions: dose 8 µg/ml; outline: as §1
# Acinetobacter baumannii [33] = assay: Synergistic antibacterial activity against Acinetobacter baumannii PR440 producing OXA-23/24/40 assessed as meropenem MIC at 8 ug/ml by broth microdilution method; assay type: functional; conditions: dose 8 µg/ml
# Klebsiella pneumoniae [34] = assay: Synergistic antibacterial activity against Klebsiella pneumoniae 1084/1957 producing KPC-3 assessed as cefepime MIC at 4 ug/ml by broth microdilution method; assay type: functional; conditions: dose 4 µg/ml; outline: as §1
# Klebsiella pneumoniae [35] = assay: Synergistic antibacterial activity against Klebsiella pneumoniae 901/1860 producing KPC-3 assessed as cefepime MIC at 8 ug/ml by broth microdilution method; assay type: functional; conditions: dose 8 µg/ml
# Klebsiella pneumoniae [36] = assay: Synergistic antibacterial activity against Klebsiella pneumoniae 935/1884 producing KPC-3 assessed as meropenem MIC at 8 ug/ml by broth microdilution method; assay type: functional; conditions: dose 8 µg/ml
# Klebsiella pneumoniae [37] = assay: Synergistic antibacterial activity against Klebsiella pneumoniae jefferson 1773 producing OXA-181 assessed as cefepime MIC at 8 ug/ml by broth microdilution method; assay type: functional; conditions: dose 8 µg/ml
structure (smiles),measurement,setting,value
O=C(NNC(=O)[C@@H]1CC[C@@H]2CN1C(=O)N2OS(=O)(=O)O)[C@@H]1CCCNC1 [ZIDEBACTAM],MIC,Klebsiella pneumoniae [1],≤ 0.12 µg/mL
same,MIC,Klebsiella pneumoniae [2],≤ 0.12 µg/mL
same,MIC,Pseudomonas aeruginosa [3],16 µg/mL
same,MIC,Klebsiella pneumoniae [4],≤ 0.12 µg/mL
same,MIC,Acinetobacter baumannii [5],> 16 µg/mL
same,MIC,Pseudomonas aeruginosa [6],16 µg/mL
same,MIC,Klebsiella pneumoniae [7],≤ 0.12 µg/mL
same,MIC,Acinetobacter baumannii [8],> 16 µg/mL
same,MIC,Klebsiella pneumoniae [9],≤ 0.12 µg/mL
same,MIC,Acinetobacter baumannii [10],> 16 µg/mL
same,MIC,Klebsiella pneumoniae [11],≤ 0.12 µg/mL
same,MIC,Klebsiella pneumoniae [12],≤ 0.12 µg/mL
same,Kd,[13],32 nM
same,MIC,Pseudomonas aeruginosa [14],16 µg/mL
same,MIC,Acinetobacter baumannii [15],> 16 µg/mL
same,MIC,Klebsiella pneumoniae [16],≤ 0.12 µg/mL
same,MIC,Klebsiella pneumoniae [17],≤ 0.12 µg/mL
same,MIC,Escherichia coli [18],≤ 0.12 µg/mL
same,T1/2,Bacteria,11 min
same,MIC,Klebsiella pneumoniae [19],≤ 0.12 µg/mL
same,MIC,Klebsiella pneumoniae [20],≤ 0.12 µg/mL
same,MIC,Acinetobacter baumannii [21],≤ 0.12 µg/mL
same,MIC,Klebsiella pneumoniae [22],≤ 0.12 µg/mL
same,MIC,Acinetobacter baumannii [23],16 µg/mL
same,MIC,Pseudomonas aeruginosa [24],0.5 µg/mL
same,MIC,Klebsiella pneumoniae [25],≤ 0.12 µg/mL
same,MIC,Klebsiella pneumoniae [26],≤ 0.12 µg/mL
same,Ki,[27],2300 nM
same,MIC,Escherichia coli [28],≤ 0.12 µg/mL
same,MIC,Pseudomonas aeruginosa [29],16 µg/mL
same,MIC,Pseudomonas aeruginosa [30],> 16 µg/mL
same,MIC,Acinetobacter baumannii [31],> 16 µg/mL
same,MIC,Klebsiella pneumoniae [32],≤ 0.12 µg/mL
same,MIC,Acinetobacter baumannii [33],> 16 µg/mL
same,MIC,Klebsiella pneumoniae [34],≤ 0.12 µg/mL
same,MIC,Klebsiella pneumoniae [35],≤ 0.12 µg/mL
same,MIC,Klebsiella pneumoniae [36],≤ 0.12 µg/mL
same,MIC,Klebsiella pneumoniae [37],≤ 0.12 µg/mL
O=C(NNC(=O)[C@@H]1CC[C@@H]2CN1C(=O)N2OS(=O)(=O)O)[C@@H]1CCNC1,MIC,Klebsiella pneumoniae [1],≤ 0.12 µg/mL
same,MIC,Klebsiella pneumoniae [2],≤ 0.12 µg/mL
same,MIC,Pseudomonas aeruginosa [3],16 µg/mL
same,MIC,Klebsiella pneumoniae [4],≤ 0.12 µg/mL
same,MIC,Acinetobacter baumannii [5],> 16 µg/mL
same,MIC,Pseudomonas aeruginosa [6],16 µg/mL
same,MIC,Klebsiella pneumoniae [7],≤ 0.12 µg/mL
same,MIC,Acinetobacter baumannii [8],> 16 µg/mL
same,MIC,Klebsiella pneumoniae [9],≤ 0.12 µg/mL
same,MIC,Acinetobacter baumannii [10],> 16 µg/mL
same,MIC,Klebsiella pneumoniae [11],≤ 0.12 µg/mL
same,MIC,Klebsiella pneumoniae [12],≤ 0.12 µg/mL
same,Kd,[13],29 nM
same,MIC,Acinetobacter baumannii [15],> 16 µg/mL
same,MIC,Klebsiella pneumoniae [16],≤ 0.12 µg/mL
same,MIC,Klebsiella pneumoniae [17],≤ 0.12 µg/mL
same,MIC,Escherichia coli [18],≤ 0.12 µg/mL
same,T1/2,Bacteria,13 min
same,MIC,Klebsiella pneumoniae [19],≤ 0.12 µg/mL
same,MIC,Klebsiella pneumoniae [20],≤ 0.12 µg/mL
same,MIC,Acinetobacter baumannii [21],> 16 µg/mL
same,MIC,Klebsiella pneumoniae [22],≤ 0.12 µg/mL
same,MIC,Acinetobacter baumannii [23],16 µg/mL
same,MIC,Pseudomonas aeruginosa [24],≤ 0.12 µg/mL
same,MIC,Klebsiella pneumoniae [25],≤ 0.12 µg/mL
same,MIC,Klebsiella pneumoniae [26],≤ 0.12 µg/mL
same,Ki,[27],3700 nM
same,MIC,Escherichia coli [28],≤ 0.12 µg/mL
same,MIC,Pseudomonas aeruginosa [29],16 µg/mL
same,MIC,Pseudomonas aeruginosa [30],> 16 µg/mL
same,MIC,Acinetobacter baumannii [31],> 16 µg/mL
same,MIC,Klebsiella pneumoniae [32],≤ 0.12 µg/mL
same,MIC,Acinetobacter baumannii [33],> 16 µg/mL
same,MIC,Klebsiella pneumoniae [34],≤ 0.12 µg/mL
same,MIC,Klebsiella pneumoniae [35],≤ 0.12 µg/mL
same,MIC,Klebsiella pneumoniae [36],≤ 0.12 µg/mL
same,MIC,Klebsiella pneumoniae [37],≤ 0.12 µg/mL

# Reference: ChEMBL document CHEMBL5247575 (J Med Chem, 2018)
